# Measurements from different studies.
# Lines come from different studies, so protocols differ.
# Target: Serine/threonine-protein kinase MARK2 (MARK2, Homo sapiens, UniProt Q7KZI7)
Structure (SMILES),assay,conditions,endpoint,value
Cc1noc([C@H]2C[C@@H](c3ccc(C(F)(F)F)cc3)CN(C(=O)N3CCS(=O)(=O)C3)C2)n1,"cell-free assay, competition with immobilised ligand",1 µM,remaining binding,100%
c1cc(CN2CCOCC2)cc(Nc2nccc(NCCc3cnc[nH]3)n2)c1,"enzyme activity, inhibitor, radiometric",1 µM,remaining activity,93%
CN1CCN(c2cnc3c(C4CCN(C(=O)c5ccc(OC(F)(F)F)cc5N)CC4)ncnc3c2)CC1,"cell-free assay, competition with immobilised ligand",1 µM,remaining binding,100%
Oc1cccc(-c2nc(N3CCOCC3)c3oc4ncccc4c3n2)c1,cell-free assay,0.5 µM,remaining signal,92.9%
CS(=O)(=O)N1CCCC(NC(=O)[C@H](CCC2CCCCC2)NC(=O)c2ccc(CNC(=O)c3cnc4ccccn34)cc2)C1 (stereo partly drawn),"cell-free assay, competition with immobilised ligand",0.1 µM,remaining binding,100%
Cc1ccc(Nc2nccc(N(C)c3ccc4c(C)n(C)nc4c3)n2)cc1S(N)(=O)=O,"enzyme activity, inhibitor",10 µM,inhibition,16%
CC(=O)Nc1c(C(C)=O)c(=O)n(C)c2nc(-c3ccc(Cl)cc3Cl)c(-c3ccc(Cl)cc3)cc12,"cell-free assay, competition with immobilised ligand",1 µM,remaining binding,100%
Cc1nn(CC(F)(F)F)cc1Nc1ncc(C2CC2)c(NCCCNC(=O)C2CCC2)n1,"enzyme activity, inhibitor, radiometric",1 µM,remaining activity,93%
CO[C@H]1CC[C@H](CNc2ccc(S(=O)(=O)NC(=O)c3ccc(N4CCN(CC5=C(c6ccc(Cl)cc6)CC(C)(C)CC5)CC4)cc3Oc3cnc4[nH]ccc4c3)cc2[N+](=O)[O-])CC1,"cell-free assay, competition with immobilised ligand",1 µM,remaining binding,100%
Cc1ccc(C(=O)NCc2ccsc2)cc1C#Cc1cn(C(C)C)c2ncnc(N)c12,"enzyme activity, inhibitor",1 µM,activity vs control,99%
Nc1ncnc2occ(-c3ccc(NC(=O)Nc4cc(C(F)(F)F)ccc4F)cc3)c12,"cell-free assay, inhibitor",20 µM,remaining signal,22%
CN(C)C1CCN(CC#Cc2nn(C3CCCC3)c3nc(NCc4ccccc4)ncc23)C1 (stereo not drawn),"enzyme activity, inhibitor, FRET",10 µM,inhibition,16%
O=C(Nc1cccc(Nc2ncc(Br)c(NCCc3cnc[nH]3)n2)c1)N1CCCC1,"enzyme activity, inhibitor, radiometric",1 µM,remaining activity,5%
CN1CC(Oc2cnc(C#N)cc2-c2ccn3nc(NC(=O)C4CC4)cc3c2)C1,"enzyme activity, inhibitor",1 µM,inhibition,-1%
Cc1nn(CC(F)(F)F)cc1Nc1ncc(Br)c(NCCc2cnc[nH]2)n1,"enzyme activity, inhibitor, radiometric",1 µM,remaining activity,55%
Cn1nc(C(=O)NCc2ccc(C(=O)O)cc2)cc1-c1ccc2[nH]ccc2c1,"cell-free assay, competition with immobilised ligand",0.1 µM,remaining binding,100%
NS(=O)(=O)c1ccc(CNc2nc(Nc3cccc(CN4CCOCC4)c3)ncc2Br)cc1,"enzyme activity, inhibitor, radiometric",1 µM,remaining activity,65%
FC(F)(F)Oc1cccc(-c2cnc3ccc(-c4ccncc4)nn23)c1,"enzyme activity, inhibitor, radiometric",5 µM,activity vs control,99%
